Experimental data taken from ChEMBL document CHEMBL4184319, “Fluorescent-Labeled Selective Adenosine A2B Receptor Antagonist Enables Competition Binding Assay by Flow Cytometry” (J Med Chem, 2018).

What was measured:
Adenosine receptor A2b [1] = target: T1, Adenosine receptor A2b (Homo sapiens, UniProt P29275); experiment: Antagonist activity at recombinant human adenosine A2B receptor expressed in CHO cell membranes assessed as inhibition of NECA-induced cAMP accumulation preincubated for 1 hr followed by NECA induction measured after 5 mins in presence of [3H]cAMP and bovine cAMP-binding protein by liquid scintillation counting method; format: functional
T1 sequence (P29275 whole entry): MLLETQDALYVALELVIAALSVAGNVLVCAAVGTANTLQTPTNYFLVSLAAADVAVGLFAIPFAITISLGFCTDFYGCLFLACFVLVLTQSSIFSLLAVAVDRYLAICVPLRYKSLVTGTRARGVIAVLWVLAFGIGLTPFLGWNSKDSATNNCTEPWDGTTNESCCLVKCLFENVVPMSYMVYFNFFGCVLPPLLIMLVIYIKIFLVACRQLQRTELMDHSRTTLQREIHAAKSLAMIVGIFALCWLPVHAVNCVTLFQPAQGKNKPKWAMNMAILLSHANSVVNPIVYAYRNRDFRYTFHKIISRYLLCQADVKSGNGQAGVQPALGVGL
Summary of the method: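 CHO cells stably expressing human A2BAR, pre-incubated with antagonist dilutions for 1 h at 37°C, then stimulated with NECA (10 µM final) for 5 min at 37°C. Reaction stopped with hot (90 °C) lysis solution (4 mM EDTA, 0.01 % Triton X100). cAMP quantified by radioactive competition with [³H]cAMP and bovine adrenal cAMP-binding protein. Response expressed as % of NECA response without antagonist. Means ± SEM, three independent experiments in duplicate.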

Adenosine receptor A3 = target: T2, Adenosine receptor A3 (Homo sapiens, UniProt P0DMS8); experiment: Displacement of [3H]PSB-11 from recombinant human adenosine A3 receptor expressed in CHO cell membranes after 45 mins by liquid scintillation counting method
T2 sequence (P0DMS8 whole entry): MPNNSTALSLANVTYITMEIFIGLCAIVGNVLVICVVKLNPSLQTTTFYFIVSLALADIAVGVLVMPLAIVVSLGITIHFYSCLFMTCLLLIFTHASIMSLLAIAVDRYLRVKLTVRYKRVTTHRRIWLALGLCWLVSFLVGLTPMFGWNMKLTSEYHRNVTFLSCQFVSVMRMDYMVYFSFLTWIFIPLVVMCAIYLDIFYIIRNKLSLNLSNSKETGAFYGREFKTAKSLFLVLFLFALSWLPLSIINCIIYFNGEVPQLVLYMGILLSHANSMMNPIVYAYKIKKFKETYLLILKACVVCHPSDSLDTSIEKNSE
Summary of the method: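 Human A3-CHO membranes incubated with [³H]PSB-11 (1 nM) for 45 min at rt, after 10-15 min pre-incubation with ADA 0.12 IU/mL. Nonspecific binding defined with 100 µM R-PIA. DMSO 2.5 % final. GF/B filtration, then scintillation counting. Curves used 6-7 concentrations over 3 log units. At least three experiments in duplicate.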

[2] = Selectivity ratio of Ki for adenosine A2A receptor in rat brain striatal membranes to Ki for recombinant human adenosine A2B receptor expressed in CHO cell membranes; format: cell-based
Adenosine receptor A2a [3] = target: Adenosine receptor A2a (Rattus norvegicus, UniProt P30543); experiment: Displacement of [3H]MSX-2 from adenosine A2A receptor in rat brain striatal membranes after 30 mins by liquid scintillation counting method; format: cell membranes, Striatum, Membrane
Summary of the method: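 [³H]MSX-2 (1 nM) used with rat striatal or human A2A-HEK membranes, 30 min at rt. Membranes pre-incubated 10-15 min with ADA 0.12 IU/mL. DMSO 2.5 % final. GF/B filtration, then scintillation counting. Curves used 6-7 concentrations over 3 log units. At least three experiments, in duplicate (human) or triplicate (rat).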

Adenosine receptor A2b [4] = target: T1, Adenosine receptor A2b; experiment: Displacement of [3H]PSB-603 from recombinant human adenosine A2B receptor expressed in CHO cell membranes after 75 mins by liquid scintillation counting method
Summary of the method: (§1)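 [³H]PSB-603 (0.3 nM) used with CHO membranes expressing human, mouse or rat A2BAR, 75 min at rt. Membranes pre-incubated 10-15 min with ADA 0.12 IU/mL. Nonspecific binding defined with 10 µM DPCPX. DMSO 2.5 % final. Filtration on GF/B with ice-cold 50 mM Tris-HCl pH 7.4 containing 0.1 % BSA, then scintillation counting. Curves used 6-7 concentrations over 3 log units. At least three experiments.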

Adenosine receptor A1 [5] = target: T3, Adenosine receptor A1 (Rattus norvegicus, UniProt P25099); experiment: Displacement of [3H]CCPA from adenosine A1 receptor in rat brain cortical membranes after 90 mins by liquid scintillation counting method; format: cell membranes
T3 sequence (P25099 whole entry): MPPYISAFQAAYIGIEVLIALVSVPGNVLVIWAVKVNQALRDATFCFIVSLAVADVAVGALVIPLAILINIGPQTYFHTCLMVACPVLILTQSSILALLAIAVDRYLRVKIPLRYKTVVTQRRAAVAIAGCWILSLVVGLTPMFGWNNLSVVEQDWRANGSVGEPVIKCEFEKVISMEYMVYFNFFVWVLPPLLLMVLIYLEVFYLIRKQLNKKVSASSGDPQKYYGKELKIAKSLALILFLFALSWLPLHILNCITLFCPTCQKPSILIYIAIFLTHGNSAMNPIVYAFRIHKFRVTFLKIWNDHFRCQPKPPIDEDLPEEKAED
Summary of the method: (§2)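 [³H]CCPA (1 nM) used with rat brain cortical or human A1-CHO membranes, 90 min at rt. Membranes pre-incubated 10-15 min with ADA 0.12 IU/mL. Nonspecific binding defined with 10 µM CADO. Compounds dissolved in DMSO, 2.5 % final. Filtration on GF/B filters with ice-cold Tris-HCl washes, then scintillation counting. Curves used 6-7 concentrations spanning 3 log units. At least three experiments, in duplicate (human) or triplicate (rat).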

Adenosine receptor A1 [6] = target: T3, Adenosine receptor A1; experiment: Displacement of [3H]-ADAC from adenosine A1 receptor in rat cerebral cortex membranes after 120 mins by filter binding method; format: cell membranes, Membrane
Homo sapiens [7] = species: Homo sapiens; experiment: Selectivity ratio of Ki for recombinant human adenosine A2A receptor expressed in HEK cell membranes to Ki for recombinant human adenosine A2B receptor expressed in CHO cell membranes; format: cell-based
Adenosine receptor A1 [8] = target: T4, Adenosine receptor A1 (Homo sapiens, UniProt P30542); experiment: Displacement of [3H]CCPA from recombinant human adenosine A1 receptor expressed in CHO cell membranes after 90 mins by liquid scintillation counting method; summary of the method: as §2
T4 sequence (P30542 whole entry): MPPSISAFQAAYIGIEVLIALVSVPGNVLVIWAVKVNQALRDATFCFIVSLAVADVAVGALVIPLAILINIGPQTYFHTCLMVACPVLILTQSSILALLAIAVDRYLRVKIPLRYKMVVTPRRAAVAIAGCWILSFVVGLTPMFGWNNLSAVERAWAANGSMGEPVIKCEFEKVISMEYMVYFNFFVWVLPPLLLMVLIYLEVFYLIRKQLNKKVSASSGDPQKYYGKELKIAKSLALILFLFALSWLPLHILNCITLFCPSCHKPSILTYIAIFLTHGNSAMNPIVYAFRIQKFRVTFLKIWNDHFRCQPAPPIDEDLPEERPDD

Adenosine receptor A2a [9] = target: Adenosine receptor A2a (Homo sapiens, UniProt P29274); experiment: Displacement of [3H]MSX-2 from recombinant human adenosine A2A receptor expressed in HEK cell membranes after 30 mins by liquid scintillation counting method
Summary of the method: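 [³H]MSX-2 (1 nM) used with rat striatal or human A2A-HEK membranes, 30 min at rt. Membranes pre-incubated 10-15 min with ADA 0.12 IU/mL. Nonspecific binding defined with 10 µM CGS15943. DMSO 2.5 % final. GF/B filtration, then scintillation counting. Curves used 6-7 concentrations over 3 log units. At least three experiments, in duplicate (human) or triplicate (rat).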

Adenosine receptor A2b [10] = target: T5, Adenosine receptor A2b (Mus musculus, UniProt Q60614); experiment: Displacement of [3H]PSB-603 from recombinant mouse adenosine A2B receptor expressed in CHO cell membranes after 75 mins by liquid scintillation counting method; summary of the method: as §1
T5 sequence (Q60614 whole entry): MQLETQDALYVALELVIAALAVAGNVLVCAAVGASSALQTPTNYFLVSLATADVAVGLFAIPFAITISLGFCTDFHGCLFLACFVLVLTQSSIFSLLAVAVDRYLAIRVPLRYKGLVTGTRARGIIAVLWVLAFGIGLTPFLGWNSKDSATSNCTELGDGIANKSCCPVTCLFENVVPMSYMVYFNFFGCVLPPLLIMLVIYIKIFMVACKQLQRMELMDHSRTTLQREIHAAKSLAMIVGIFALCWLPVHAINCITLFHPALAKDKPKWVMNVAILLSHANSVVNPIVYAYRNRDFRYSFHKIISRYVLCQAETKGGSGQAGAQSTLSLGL

[11] = target: T6, Adenosine receptor A1 (Homo sapiens) (UniProt P30542); experiment: Antagonist activity at recombinant human adenosine A1 receptor expressed in CHO cell membranes assessed as inhibition of NECA-induced cAMP accumulation; format: functional, cell-based
T6 sequence (whole entry): T4 sequence (P30542 whole entry)

Adenosine receptor A1 [12] = target: T4, Adenosine receptor A1; experiment: Displacement of [3H]DPCPX from recombinant human adenosine A1 receptor expressed in CHO cell membranes after 60 mins by scintillation counting method
Adenosine receptor A2b [13] = target: T1, Adenosine receptor A2b; experiment: Displacement of PSB-12105 from recombinant human adenosine A2B receptor expressed in CHO cell membranes preincubated for 30 mins followed by PSB-12105 addition measured after 20 mins by flow cytometric method; format: cell-based
Summary of the method: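 Live CHO-hA2B cells were pre-treated with ADA (2 U/mL, 2 h, 37°C), detached with 5 mM EDTA, and resuspended in HBSS with 2 U/mL ADA at 2.5×10^5 cells/well in 96-well format. Antagonists pre-incubated 30 min at 37°C, then fluorescent ligand (100 nM) added for 20 min at 37°C. 3-5 independent experiments in duplicate.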

Homo sapiens [14] = species: Homo sapiens; experiment: Selectivity ratio of Ki for recombinant human adenosine A3 receptor expressed in CHO cell membranes to Ki for recombinant human adenosine A2B receptor expressed in CHO cell membranes; format: cell-based

Sequence of Adenosine receptor A2a (Rattus norvegicus, UniProt P30543) (P30543 whole entry): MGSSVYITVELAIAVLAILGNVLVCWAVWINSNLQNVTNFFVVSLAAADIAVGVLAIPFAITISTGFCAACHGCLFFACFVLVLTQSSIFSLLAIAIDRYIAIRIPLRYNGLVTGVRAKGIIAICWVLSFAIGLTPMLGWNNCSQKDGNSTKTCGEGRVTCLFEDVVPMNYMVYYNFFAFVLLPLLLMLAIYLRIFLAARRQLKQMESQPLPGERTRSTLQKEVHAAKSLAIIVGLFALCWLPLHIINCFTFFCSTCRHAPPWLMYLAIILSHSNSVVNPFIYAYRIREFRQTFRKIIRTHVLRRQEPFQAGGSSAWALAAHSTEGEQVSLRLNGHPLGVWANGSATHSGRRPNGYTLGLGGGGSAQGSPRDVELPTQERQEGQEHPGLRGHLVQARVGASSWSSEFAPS
Sequence of Adenosine receptor A2a (Homo sapiens, UniProt P29274) (P29274 whole entry): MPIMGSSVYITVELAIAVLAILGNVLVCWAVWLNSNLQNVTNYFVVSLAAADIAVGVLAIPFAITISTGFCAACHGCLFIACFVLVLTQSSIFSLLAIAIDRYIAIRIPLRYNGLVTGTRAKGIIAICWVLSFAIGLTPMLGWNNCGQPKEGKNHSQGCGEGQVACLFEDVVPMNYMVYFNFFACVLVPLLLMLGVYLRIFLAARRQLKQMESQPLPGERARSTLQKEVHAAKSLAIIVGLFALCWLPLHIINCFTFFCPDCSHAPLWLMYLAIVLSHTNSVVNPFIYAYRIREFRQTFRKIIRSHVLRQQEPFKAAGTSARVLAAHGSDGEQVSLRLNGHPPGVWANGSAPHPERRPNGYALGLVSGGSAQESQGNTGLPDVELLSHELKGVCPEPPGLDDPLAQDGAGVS

Row | SMILES | Ki (Adenosine receptor A3) [nM] | Ratio Ki [2] | Ki (Adenosine receptor A2a [3]) [nM] | Ki (Adenosine receptor A2b [4]) [nM] | Ki (Adenosine receptor A1 [5]) [nM] | other results
1 | CCCn1c(=O)[nH]c2nc(-c3ccc(OCC(=O)NCCCc4ccccc4)cc3)[nH]c2c1=O | 2990 | > 150 | > 10000 | 27.9 | 35.3 | IC50 (Adenosine receptor A2b [1]): 174 nM
2 | CCCn1c(=O)[nH]c2nc(-c3ccc(OCC(=O)NCCc4ccccc4)cc3)[nH]c2c1=O | > 10000 | > 150 | > 10000 | 7.45 | 7.85 | IC50 (Adenosine receptor A2b [1]): 141 nM
3 | O=C(Cc1ccc(NC(=O)Cc2ccc(Nc3ncnc4c3ncn4[C@@H]3O[C@H](CO)[C@@H](O)[C@H]3O)cc2)cc1)NCCNc1ccc([N+](=O)[O-])c2nonc12 |  |  |  |  |  | Ki (Adenosine receptor A1 [6]): 4.3 nM
4 | CCCn1c(=O)[nH]c2nc(-c3ccc(OCC(=O)NCCCC4=C5C(C)=CC(C)=[N+]5[B-](F)(F)n5c(C)cc(C)c54)cc3)[nH]c2c1=O | 904 | > 150 | 2150 | 11.6 | 168 | 
5 | CCCn1c(=O)[nH]c2nc(-c3ccc(OCC(=O)NCCCCCCCCCCC4=C5C(C)=CC(C)=[N+]5[B-](F)(F)n5c(C)cc(C)c54)cc3)[nH]c2c1=O | ≥ 10000 | > 150 | > 10000 | 7.82 | 227 | Ratio Ki (Homo sapiens [7]): > 150; Ki (Adenosine receptor A1 [8]): > 10000 nM; Ki (Adenosine receptor A2a [9]): 1600 nM
6 | CCCn1c(=O)[nH]c2nc(-c3ccc(OCC(=O)NCCCCC4=C5C(C)=CC(C)=[N+]5[B-](F)(F)n5c(C)cc(C)c54)cc3)[nH]c2c1=O | 719 | 64 | 1570 | 24.4 | 178 | 
7 | Cn1c(=O)c2c(ncn2C)n(C)c1=O [CAFFEINE] |  |  |  |  |  | Ki (Adenosine receptor A2b [10]): 23000 nM
8 | CCCn1c(=O)c2[nH]c(-c3ccc(OCC(=O)NCCNC(=O)CCCCCNC(=O)COc4ccc(/C=C/C5=[N+]6C(=Cc7ccc(-c8cccs8)n7[B-]6(F)F)C=C5)cc4)cc3)nc2n(CCC)c1=O |  |  |  |  |  | Kb [11]: 209 nM; Kd (Adenosine receptor A1 [12]): 151 nM
9 | O=C(Cc1ccc(NC(=O)Cc2ccc(Nc3ncnc4c3ncn4[C@@H]3O[C@H](CO)[C@@H](O)[C@H]3O)cc2)cc1)NCCNC(=S)Nc1ccc(-c2c3ccc(=O)cc-3oc3cc(O)ccc23)c(C(=O)O)c1 |  |  |  |  |  | Ki (Adenosine receptor A1 [6]): 7.1 nM
10 | CCCn1c(=O)[nH]c2nc(-c3ccc(OCC(=O)NCCCCCC4=C5C(C)=CC(C)=[N+]5[B-](F)(F)n5c(C)cc(C)c54)cc3)[nH]c2c1=O | 4550 | 81 | 477 | 5.9 | 77.9 | Ratio Ki (Homo sapiens [7]): 9.9; Ki (Adenosine receptor A1 [8]): 714 nM; Ki (Adenosine receptor A2a [9]): 58.7 nM
11 | CCCN1C(=O)N=C2N=C(c3ccc(S(=O)(=O)N4CCN(Cc5ccc(Cl)cc5)CC4)cc3)N=C2C1=O |  |  |  |  |  | IC50 (Adenosine receptor A2b [13]): 1.06 nM
12 | CCCN1C(=O)N=C2N=C(c3ccc(S(=O)(=O)N4CCN(Cc5ccccc5)CC4)cc3)N=C2C1=O |  |  |  |  |  | IC50 (Adenosine receptor A2b [13]): 23.5 nM
13 | CCCn1c(=O)[nH]c2nc(-c3ccc(OCC(=O)NCCCCc4ccccc4)cc3)[nH]c2c1=O | 1410 | > 150 | 498 | 3.3 | 29.6 | 
14 | CCCn1c(=O)[nH]c2nc(-c3ccc(OCC(=O)NCc4ccccc4)cc3)[nH]c2c1=O | 266 | > 150 | > 10000 | 7 | 27.2 | IC50 (Adenosine receptor A2b [1]): 135 nM; Ratio Ki (Homo sapiens [14]): 38
